From PubChem BioAssay
Kir21 inh: inhibitors of mouse Kir2.1 inward-rectifier potassium channel; P35561; B-score at 10 µM; HEK293-Kir2.1, FluxOR thallium flux fluorescence; hits give low values; hit rate 0.85% among 310,000;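 active = fluorescence ratio B-score at or below minus 3 SD of library scores, with starting-brightness B-score within 2 SD, cut at about -4.2 in these data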;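 also: channel flux triggered by added potassium and thallium sulfate stimulus; B-score of peak minus minimum fluorescence over baseline after thallium stimulus; more negative B-score means stronger Kir2.1 block with less thallium influx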
Target sequence (P35561 whole entry, looked up): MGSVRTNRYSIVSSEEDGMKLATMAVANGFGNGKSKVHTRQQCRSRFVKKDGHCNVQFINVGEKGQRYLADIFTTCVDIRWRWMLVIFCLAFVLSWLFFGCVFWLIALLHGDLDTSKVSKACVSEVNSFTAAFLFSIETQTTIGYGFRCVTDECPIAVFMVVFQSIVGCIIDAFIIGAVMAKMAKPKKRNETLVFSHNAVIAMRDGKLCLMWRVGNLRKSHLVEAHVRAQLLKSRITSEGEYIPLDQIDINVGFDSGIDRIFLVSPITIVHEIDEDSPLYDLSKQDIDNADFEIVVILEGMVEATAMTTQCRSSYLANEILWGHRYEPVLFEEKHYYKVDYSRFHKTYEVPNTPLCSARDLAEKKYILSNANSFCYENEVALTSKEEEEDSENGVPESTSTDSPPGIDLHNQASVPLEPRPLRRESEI
TRPC4 act: activators of mouse TRPC4 channel; Q9QUQ5; HEK293 TRPC4beta/mu-opioid, Fluo4 calcium fluorescence; hits give high values; B-score at 10 µM; hit rate 0.49% among 310,000;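 active = B-score above 5 SD of library B-scores, and initial fluorescence ratio not above library mean plus 5 SD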;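 also: positive B-score marks a calcium rise read as TRPC4 activation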
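Technique: kinetic Fluo4 calcium fluorescence; Test system: TRPC4beta and mu-opioid receptor HEK293 stable cells; Measure: B-scored integrated calcium fluorescence ratio; Benchmarks: low control buffer alone, high control maximal DAMGO; Schedule: 45 min room-temperature Fluo4 loading, 110 s read.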
TRPC4 PAM: allosterically enhances the mouse TRPC4 cation channel; hit rate 0.42% among 310,000; B-score at 10 µM; Q9QUQ5; AID 2227; HEK293 TRPC4beta/mu-opioid, DAMGO EC20, Fluo-4 Ca2+ flux; hits give high values;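 active = B-score of calcium response area above 5 SD of library B-scores, with initial fluorescence ratio within 5 SD of library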;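 also: B-score of integrated fluorescence ratio over time as area under calcium response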
TRPC6 inhibitor: mouse TRPC6 channel inhibition; HEK293-TRPC6, membrane potential dye, ACh-evoked depolarization; hits give low values; B-score at 10 µM; hit rate 1.1% among 310,000;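 active = B-score under library mean minus 3 SD, initial fluorescence not abnormally high, positive integrated signal ratio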;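 also: B-score derived from integrated fluorescence ratio over the kinetic read; more negative B-score means stronger inhibition of depolarization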
TRPC6 activator: activators of mouse TRPC6 channel. Q61143. HEK293-TRPC6 membrane potential dye fluorescence; hits give high values. B-score at 10 µM. hit rate 0.13% among 310,000;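 active = B-score of the integrated fluorescence ratio above library mean plus 3 SD, and starting fluorescence ratio within library mean plus 5 SD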;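 also: higher score means more depolarization so channel activation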
TRPC4 inh: inhibitors of mouse TRPC4 channel; Q9QUQ5; HEK293 TRPC4beta/mu-opioid, DAMGO-evoked Fluo4 calcium flux; hits give low values; B-score at 10 µM; hit rate 0.39% among 300,000; AID 2247;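 active = B-score over 3 SD under the library average, no early fluorescence shift, positive overall ratio signal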
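Assay system: Stable TRPC4beta/mu-opioid receptor HEK293 cells | Reagent: DAMGO in two steps, submaximal then maximal | Compound dosing: Single concentration per test compound | Signal: Fluo4 Ca2+ flux fluorescence | Evaluation: Per-well B score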
HEK293 TRPC6 ctr: checks TRPC6 modulator effects in parental HEK293 cells. membrane potential dye fluorescence. hit rate 51% among 2,400. shares compounds with TRPC6 inhibitor. membrane potential signal change, % at 10 µM;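 active = membrane potential signal moves up or down beyond 5 SD from buffer-only wells, on both duplicate plates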
HEK293 MPD ctr 2: parental HEK293 nonspecific activity of TRPC6 modulators, second screen; hit rate 14% among 2,400; inhibition, % at 10 µM; shares compounds with TRPC6 inhibitor; membrane potential dye fluorescence; after compound, maximal acetylcholine stimulation; AID 488926;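 active = membrane potential signal drops by more than 5 SD from the mean control signal, in both duplicate plates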;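 also: plate controls were acetylcholine ECmax control wells for no effect and buffer only wells for full effect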
TRPC4/MOR mod: mouse TRPC4 off-target activity of TRPC6 modulators; shares compounds with TRPC6 inhibitor; percent change from control (negative = decrease, positive = increase), % at 10 µM; hit rate 69% among 2,400; HEK293 TRPC4/mu-opioid, membrane potential fluorescence;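 active = membrane potential signal moved up or down beyond 5 SD of buffer control wells, in both duplicate plates, actives on both sides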;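 also: plate controls were assay buffer wells for no effect and DAMGO maximal-effect wells for full effect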
TRPC4 ctr inh 2: second selectivity test of TRPC6 modulators against mouse TRPC4 | shares compounds with TRPC6 inhibitor | HEK293 TRPC4/mu-opioid, membrane potential dye fluorescence; stimulated with maximal-effect DAMGO | inhibition, % at 10 µM | hit rate 55% among 2,400 | AID 488928;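 active = drop in membrane potential signal beyond 5 SD of the control wells in both duplicate plates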;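 also: TRPC4 counter screen for TRPC6 hits run under conditions tuned for TRPC6 not TRPC4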
TRPC6 inh conf: confirmation of mouse TRPC6 inhibitors; inhibition, % at 10 µM; shares compounds with TRPC6 inhibitor; HEK293-TRPC6, membrane potential dye, ACh-evoked depolarization; hit rate 43% among 3,300;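 active = fluorescence ratio falls more than 5 SD below the full-stimulation control mean, in both duplicate runs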;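 also: integrated fluorescence ratio of peak minus minimum over baseline after agonist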
TRPC6 act conf: mouse TRPC6 activator confirmation; shares compounds with TRPC6 inhibitor; HEK293-TRPC6 membrane potential dye fluorescence, FDSS; activation, % at 10 µM; hit rate 11% among 2,800; AID 488961;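 active = ratio signal rise beyond 5 SD above unstimulated control wells' mean, seen in both duplicate runs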;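 also: plate controls were buffer EC0 wells for no effect and acetylcholine ECmax response for full effect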
An asterisk follows results filed as active. In the library only some 2.9% were active in any assay of this set; here they are far more common.

`O=C(OCCN=C1NS(=O)(=O)c2ccccc21)c1ccccc1F` gave Kir21 inh -1.4, TRPC4 act inactive, TRPC4 PAM inactive, TRPC6 inhibitor inactive, TRPC6 activator inactive and TRPC4 inh inactive.
`Clc1ccc2c(NCc3ccccc3)ccnc2c1` gave Kir21 inh -0.42, TRPC4 act inactive, TRPC4 PAM inactive, TRPC6 inhibitor -5.5*, TRPC6 activator inactive, TRPC4 inh inactive, HEK293 TRPC6 ctr -98%*, HEK293 MPD ctr 2 inactive, TRPC4/MOR mod -23%*, TRPC4 ctr inh 2 78%*, TRPC6 inh conf 38%* and TRPC6 act conf inactive.
For CN(C)CCN(C(=O)c1ccc(Br)s1)c1nc2cc3c(cc2s1)OCCO3 the results were Kir21 inh 0.95, TRPC4 act inactive, TRPC4 PAM inactive, TRPC6 inhibitor inactive, TRPC6 activator inactive and TRPC4 inh inactive.
For COC(=O)c1ccccc1NC(=O)CN1CCCCCC1 the results were Kir21 inh 1.1, TRPC4 act inactive, TRPC4 PAM inactive, TRPC6 inhibitor inactive, TRPC6 activator inactive and TRPC4 inh inactive.
Screening CC(C)(NC(=O)c1ccccc1)c1nc2ccccc2s1 returned Kir21 inh -0.59, TRPC4 act inactive, TRPC4 PAM inactive, TRPC6 inhibitor inactive, TRPC6 activator inactive and TRPC4 inh inactive.
Screening N#Cc1cc2sc3nnc(-c4ccncc4)n3c2cc1C#N returned Kir21 inh -0.94, TRPC4 act inactive, TRPC4 PAM inactive, TRPC6 inhibitor -8.2*, TRPC6 activator inactive, TRPC4 inh inactive, HEK293 TRPC6 ctr -368%*, HEK293 MPD ctr 2 86%*, TRPC4/MOR mod -68%*, TRPC4 ctr inh 2 82%*, TRPC6 inh conf 47%* and TRPC6 act conf inactive.
For O=C(CSc1nnc(C2CC2)n1Cc1ccccc1)c1cc2ccccc2o1 the results were Kir21 inh -4.5*, TRPC4 act inactive, TRPC4 PAM inactive, TRPC6 inhibitor -5.2*, TRPC6 activator inactive, TRPC4 inh inactive, HEK293 TRPC6 ctr 169%*, HEK293 MPD ctr 2 inactive, TRPC4/MOR mod 24%*, TRPC4 ctr inh 2 inactive and TRPC6 inh conf inactive.
For CCOC(=O)c1c(NC(=O)c2cccc([N+](=O)[O-])c2C(=O)O)sc2c1CCCC2 the results were Kir21 inh -0.18, TRPC4 act inactive, TRPC4 PAM inactive, TRPC6 inhibitor inactive, TRPC6 activator 37*, TRPC4 inh inactive, HEK293 TRPC6 ctr 210%*, HEK293 MPD ctr 2 inactive, TRPC4/MOR mod 37%*, TRPC4 ctr inh 2 inactive, TRPC6 inh conf inactive and TRPC6 act conf 102%*.
